# Measurements from ChEMBL document CHEMBL1147524, “Modified norcantharidins; synthesis, protein phosphatases 1 and 2A inhibition, and anticancer activity” (Bioorg Med Chem Lett, 2004).
# Columns and labels:
# A2780 = assay: 50% growth inhibition of A2780 (Human ovarian carcinoma) cell line compared with untreated control cells; assay type: functional
# Summary of the method: (§1)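 MTT assay in cells in logarithmic growth, plated in triplicate at 2,500–3,500 cells/well and grown 24 h before test agent was added (day 0). Cultures at 37 °C, 5% CO₂, in media with 10% foetal bovine serum, penicillin, streptomycin and glutamine. Agents were dissolved in DMSO as 5 mM stocks. Absorbance was read at 540 nm. GI50 was taken from the optical density difference between day 0 and the end of drug exposure.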
# G-401 = assay: 50% growth inhibition of G401 (human kidney carcinoma) cell line compared with untreated control cells; assay type: functional; summary of the method: as §1
# NCI-H460 = assay: 50% growth inhibition of H460 (human lung carcinoma) cell line compared with untreated control cells; assay type: functional; summary of the method: as §1
# HT-29 = assay: 50% growth inhibition of HT-29 (human colorectal carcinoma) cell line compared with untreated control cells; assay type: functional; summary of the method: as §1
# L1210 = assay: 50% growth inhibition of L1210 (murine leukemia) cell line compared with untreated control cells; assay type: functional; conditions: Mus musculus; summary of the method: as §1
# [1] = Inhibitory activity against protein phosphatase 2A from human red blood cells
# Summary of the method: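 Purified PP2A (0.3 mU/well) was preincubated 10 min with inhibitor in 50 mM Tris–HCl, pH 7.0, with CaCl₂. The reaction was started with hexapeptide substrate […] (200 μM), run 60 min at room temperature, and stopped with malachite green. A650 was read after 10 min. IC50 came from dose–response curves as the mean of three independent replicates.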
SMILES,GI50 (A2780) [µM],GI50 (NCI-H460) [µM],GI50 (HT-29) [µM],GI50 (L1210) [µM],IC50 [1] [µM],GI50 (G-401) [µM]
COC(=O)C1C(C(=O)Nc2ccc(Cl)cc2)[C@H]2CC[C@@H]1O2 (stereo not given in full),98,> 100,> 100,> 100,> 100,> 100
COC(=O)c1cccc(NC(=O)C2C(C(=O)O)[C@@H]3C=C[C@H]2O3)c1 (stereo not given in full),97,> 100,> 100,> 100,12,> 100
O=C(O)c1cccc(NC(=O)C2C(C(=O)O)[C@@H]3C=C[C@H]2O3)c1 (stereo not given in full),82,> 100,> 100,> 100,7,> 100
COC(=O)c1cccc(NC(=O)C2C(C(=O)O)[C@@H]3CC[C@H]2O3)c1 (stereo not given in full),90,> 100,> 100,> 100,7.7,> 100
CCOC(=O)c1ccc(NC(=O)C2C(C(=O)O)[C@@H]3C=C[C@H]2O3)cc1 (stereo not given in full),83,> 100,> 100,> 100,21,> 100
CN(C)C(=O)C1C(C(=O)O)[C@@H]2C=C[C@H]1O2.CNC (stereo not given in full),40,41,49,48,3.2,25
CCOC(=O)c1ccc(NC(=O)C2C(C(=O)O)[C@@H]3CC[C@H]2O3)cc1 (stereo not given in full),80,> 100,> 100,> 100,9.2,> 100
O=C1OC(=O)C2C1[C@@H]1CC[C@H]2O1 (stereo not given in full),39,50,33,13,0.96,35
"O=C(O)C1C(C(=O)OCc2ccccc2)[C@H]2CC[C@@H]1O2 (single isomer, unassigned)",81,> 100,> 100,> 100,> 100,> 100
C[C@@]12C(=O)OC(=O)[C@]1(C)[C@H]1CC[C@@H]2O1 [CANTHARIDIN],10,4.3,6.4,15,0.6,3.5

# Second part, led by results:
GI50 (A2780) [µM],GI50 (NCI-H460) [µM],GI50 (HT-29) [µM],GI50 (L1210) [µM],IC50 [1] [µM],SMILES,GI50 (G-401) [µM]
85,> 100,> 100,> 100,> 100,N#CC[C@]12C=C[C@H](O1)[C@@H]1C(=O)OC(=O)C12 (stereo not given in full),> 100
98,> 100,> 100,> 100,> 100,CC(=O)NC[C@@]12C=C[C@@H](O1)C1C(=O)OC(=O)[C@H]12 (stereo not given in full),> 100
95,> 100,> 100,> 100,> 100,CC(=O)NC[C@@]12CC[C@@H](O1)C1C(=O)OC(=O)[C@H]12 (stereo not given in full),> 100
88,> 100,89,> 100,> 100,CN.CNC(=O)C1C(C(=O)O)[C@@H]2C=C[C@H]1O2 (stereo not given in full),> 100
30,43,57,49,13,O=C(OC[C@H]1C[C@@H]2O[C@H]1[C@H]1C(=O)OC(=O)[C@H]12)c1ccccc1,53
